Among the data in ChEMBL document CHEMBL1137400, “Dopamine/serotonin receptor ligands. 13: Homologization of a benzindoloazecine-type dopamine receptor antagonist modulates the affinities for dopamine D(1)-D(5) receptors” (J Med Chem, 2006) are Ki and Activity values, retold here.

Structures are written as SMILES. Calls of active or inactive are those of the source. The rule behind the calls is not given here.

One assay addresses D(3) dopamine receptor (Homo sapiens, UniProt P35462). Nature of the assay: Displacement of [3H]spiperone from human D3 receptor expressed in CHO cells. Format: cell-based. The gist of the method:
(§1)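 Human D2L or D3 receptors stably expressed in CHO cells; [3H]spiperone displacement in 96-well format. Incubation 90 min at 27 °C, ended by rapid filtration. IC50 was converted to Ki by Cheng-Prusoff. At least two independent experiments, each run in triplicate.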

Another assay addresses T1, D(4) dopamine receptor (Homo sapiens, UniProt P21917).
T1 sequence (P21917 whole entry): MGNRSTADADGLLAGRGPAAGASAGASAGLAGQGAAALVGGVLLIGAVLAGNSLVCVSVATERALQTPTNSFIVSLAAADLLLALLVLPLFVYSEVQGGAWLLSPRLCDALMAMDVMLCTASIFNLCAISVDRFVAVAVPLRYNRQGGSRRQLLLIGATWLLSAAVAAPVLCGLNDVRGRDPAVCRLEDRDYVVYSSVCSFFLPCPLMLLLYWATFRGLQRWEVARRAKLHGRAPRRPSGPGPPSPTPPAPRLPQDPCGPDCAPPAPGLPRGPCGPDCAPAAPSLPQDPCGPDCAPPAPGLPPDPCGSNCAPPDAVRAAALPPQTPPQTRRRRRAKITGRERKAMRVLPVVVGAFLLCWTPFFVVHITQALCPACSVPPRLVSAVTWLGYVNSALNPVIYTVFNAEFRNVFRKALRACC
The assay can be described thus: (§2) Displacement of [3H]spiperone from human D4 dopamine receptor expressed in CHO cells. It counts as cell-based. The gist of the method: (§3)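 Human cloned receptors stably expressed: D1 in HEK293 cells with [3H]SCH 23390, and D4.4 in CHO cells with [3H]spiperone. Radioligand displacement was run in 96-well format, incubated 90 min at 27 °C and stopped by rapid filtration. At least two independent experiments, each in triplicate. Ki was calculated from IC50 by Cheng–Prusoff. "No activity" means under 70% displacement at 10^-5 M.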
For orientation: Loss of bound radioactivity is the signal in a displacement assay; it reports binding, not function.

Assay [1] addresses T2, D(2) dopamine receptor (Homo sapiens, UniProt P14416). Nature of the assay: Displacement of [3H]spiperone from human D2L dopamine receptor expressed in CHO cells. Format: cell-based. The gist of the method: as §1
Assay [2] has as its target T3, D(1A) dopamine receptor (Homo sapiens, UniProt P21728). Nature of the assay: Displacement of [3H]SCH 23390 from human D1 dopamine receptor expressed in HEK293 cells. It counts as cell-based. The gist of the method:
as §3

Assay [3] addresses T4, D(1B) dopamine receptor (Homo sapiens, UniProt P21918). The assay can be described thus: Displacement of [3H]SCH 23390 from human D5 dopamine receptor expressed in HEK293 cells. It counts as cell-based. The gist of the method:
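Radioligand binding with [3H]SCH 23390 on human D5 stably expressed in HEK293 cells, in 96-well format. Incubation 90 min at 27 °C, stopped by rapid filtration. Ki was calculated from IC50 by Cheng-Prusoff. At least two independent experiments, each in triplicate.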

The target in assay [4] is T3, D(1A) dopamine receptor. The assay can be described thus: Activity at human D1 dopamine receptor expressed in HEK293 cells by calcium fluorescence assay. It counts as functional, cell-based. The gist of the method: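 Human D1 stably expressed in HEK293 cells. Intracellular Ca2+ was read by fluorescence. Compounds were first checked for any Ca2+ rise on their own, then tested for concentration-dependent suppression of the signal induced by the agonist SKF 38393. Ki was taken from the sigmoidal inhibition curve. Means of three experiments of six values each (±SEM), or of two experiments.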

The target in assay [5] is T2, D(2) dopamine receptor. Nature of the assay: Activity at human D2L dopamine receptor expressed in HEK293 cells by calcium fluorescence assay. It counts as functional, cell-based.
Assay [6] deals with T4, D(1B) dopamine receptor. Nature of the assay: Activity at human D5 dopamine receptor expressed in HEK293 cells by calcium fluorescence assay. It counts as functional, cell-based.
The target in assay [7] is T5, D(4) dopamine receptor (Homo sapiens) (UniProt P21917).
T5 sequence (whole entry): T1 sequence (P21917 whole entry)
Described as §2. It counts as cell-based. The gist of the method:
as §3

T4 sequence (P21918 whole entry): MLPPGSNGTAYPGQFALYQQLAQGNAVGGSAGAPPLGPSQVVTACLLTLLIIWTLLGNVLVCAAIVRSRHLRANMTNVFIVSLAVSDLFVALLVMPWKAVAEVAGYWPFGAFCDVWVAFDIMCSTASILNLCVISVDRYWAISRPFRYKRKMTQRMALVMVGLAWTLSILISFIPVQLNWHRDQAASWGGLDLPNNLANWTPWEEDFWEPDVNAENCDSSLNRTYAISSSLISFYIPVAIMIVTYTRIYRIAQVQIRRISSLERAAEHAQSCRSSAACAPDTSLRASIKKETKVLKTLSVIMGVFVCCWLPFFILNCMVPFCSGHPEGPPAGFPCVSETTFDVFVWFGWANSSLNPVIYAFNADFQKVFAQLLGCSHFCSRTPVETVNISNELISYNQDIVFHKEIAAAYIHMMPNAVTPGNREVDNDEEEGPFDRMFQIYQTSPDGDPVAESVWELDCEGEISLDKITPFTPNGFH
Chain of D(3) dopamine receptor (P35462 whole entry): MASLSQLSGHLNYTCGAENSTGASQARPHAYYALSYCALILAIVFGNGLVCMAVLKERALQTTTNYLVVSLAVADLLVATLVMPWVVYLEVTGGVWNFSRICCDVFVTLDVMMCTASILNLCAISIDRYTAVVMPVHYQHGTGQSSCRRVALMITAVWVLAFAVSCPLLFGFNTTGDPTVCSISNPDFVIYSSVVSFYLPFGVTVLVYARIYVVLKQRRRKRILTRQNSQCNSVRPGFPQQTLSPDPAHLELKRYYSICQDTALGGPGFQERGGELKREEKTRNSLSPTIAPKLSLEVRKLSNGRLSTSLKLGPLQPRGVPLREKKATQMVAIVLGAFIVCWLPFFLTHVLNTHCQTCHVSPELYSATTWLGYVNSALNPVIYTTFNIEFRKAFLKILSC
T2 sequence (P14416 whole entry): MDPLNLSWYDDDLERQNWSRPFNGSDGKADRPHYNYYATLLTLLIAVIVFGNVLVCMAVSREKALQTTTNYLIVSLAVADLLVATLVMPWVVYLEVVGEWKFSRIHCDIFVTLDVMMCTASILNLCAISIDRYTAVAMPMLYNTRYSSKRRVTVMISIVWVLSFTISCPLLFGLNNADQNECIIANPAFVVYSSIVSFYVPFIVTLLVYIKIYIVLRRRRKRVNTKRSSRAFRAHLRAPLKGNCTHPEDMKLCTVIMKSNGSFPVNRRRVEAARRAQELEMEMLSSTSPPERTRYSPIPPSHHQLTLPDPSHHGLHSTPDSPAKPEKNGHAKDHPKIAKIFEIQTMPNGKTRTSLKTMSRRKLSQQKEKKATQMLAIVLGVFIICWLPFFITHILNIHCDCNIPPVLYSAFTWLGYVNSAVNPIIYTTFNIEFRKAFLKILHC
T3 sequence (P21728 whole entry): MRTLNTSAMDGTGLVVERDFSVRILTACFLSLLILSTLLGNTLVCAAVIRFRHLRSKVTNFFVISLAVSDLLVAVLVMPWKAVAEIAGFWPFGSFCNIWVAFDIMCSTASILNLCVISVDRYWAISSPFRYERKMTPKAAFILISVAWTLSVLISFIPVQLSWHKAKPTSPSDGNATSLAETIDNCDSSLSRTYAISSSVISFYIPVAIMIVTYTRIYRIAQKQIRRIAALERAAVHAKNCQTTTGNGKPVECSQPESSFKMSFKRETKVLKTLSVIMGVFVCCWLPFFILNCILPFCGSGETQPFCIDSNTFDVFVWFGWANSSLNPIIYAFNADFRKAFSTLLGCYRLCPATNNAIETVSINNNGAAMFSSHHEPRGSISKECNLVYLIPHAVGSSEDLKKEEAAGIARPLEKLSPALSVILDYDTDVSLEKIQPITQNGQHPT

Usually Ki stands for the dissociation constant of the complex between target and ligand, obtained from inhibition or displacement. For `CN1CCc2ccccc2Cc2[nH]c3ccccc3c2CC1`, the Ki at D(3) dopamine receptor is 25.9 nM; at D(4) dopamine receptor, 108 nM.

In the case of `CN1CCCc2ccccc2Cc2[nH]c3ccccc3c2CC1`, the Ki came to 14.5 nM on D(2) dopamine receptor [1]; 2.2 nM at D(1A) dopamine receptor [2]; 278 nM on D(3) dopamine receptor; 98.4 nM on D(4) dopamine receptor; 0.61 nM at D(1B) dopamine receptor [3]; 2.8 nM on D(1A) dopamine receptor [4]. Also, the Ki on D(2) dopamine receptor [5] is 1.5 nM; at D(1B) dopamine receptor [6] it was 2.8 nM.

For `CN1CCCc2c([nH]c3ccccc23)Cc2ccccc2CC1`, the Ki is 143 nM on D(2) dopamine receptor [1]; 163 nM at D(1A) dopamine receptor [2]; 521 nM at D(3) dopamine receptor; 184 nM on D(4) dopamine receptor; 92 nM on D(1B) dopamine receptor [3]; 304 nM on D(1A) dopamine receptor [4]. Also, the Ki at D(2) dopamine receptor [5] was found to be 38 nM; on D(1B) dopamine receptor [6], 71.6 nM.

As for `c1ccc2c(c1)CCCN1CCc3c([nH]c4ccccc34)C21` (centres undefined), the result (on D(2) dopamine receptor [1]; at D(1A) dopamine receptor [2]; at D(3) dopamine receptor; in [7]; on D(1B) dopamine receptor [3]; on D(1A) dopamine receptor [4]) was inactive. For the same molecule, the result on D(2) dopamine receptor [5] and on D(1B) dopamine receptor [6] was inactive.

On to `c1ccc2c(c1)CCN1CCCc3c([nH]c4ccccc34)C21` (centres undefined), for which the result (on D(2) dopamine receptor [1]; at D(1A) dopamine receptor [2]; at D(3) dopamine receptor; in assay [7]; at D(1B) dopamine receptor [3]; on D(1A) dopamine receptor [4]) was inactive. In addition, the result at D(2) dopamine receptor [5] and at D(1B) dopamine receptor [6] was inactive.
